From PMC8026699 (Cancer research, 2021)
Values after ≈ are worked out from the molar mass of the structure shown.

Experiments:
[1] = biological target: T1, recombinant human ACSS3 (Homo sapiens, UniProt Q9H6R3); experiment: TranScreener AMP biochemical assay of ACSS3 activity; settings: regardless of the substrate (acetate or propionate)
T1 sequence (Q9H6R3 30-686): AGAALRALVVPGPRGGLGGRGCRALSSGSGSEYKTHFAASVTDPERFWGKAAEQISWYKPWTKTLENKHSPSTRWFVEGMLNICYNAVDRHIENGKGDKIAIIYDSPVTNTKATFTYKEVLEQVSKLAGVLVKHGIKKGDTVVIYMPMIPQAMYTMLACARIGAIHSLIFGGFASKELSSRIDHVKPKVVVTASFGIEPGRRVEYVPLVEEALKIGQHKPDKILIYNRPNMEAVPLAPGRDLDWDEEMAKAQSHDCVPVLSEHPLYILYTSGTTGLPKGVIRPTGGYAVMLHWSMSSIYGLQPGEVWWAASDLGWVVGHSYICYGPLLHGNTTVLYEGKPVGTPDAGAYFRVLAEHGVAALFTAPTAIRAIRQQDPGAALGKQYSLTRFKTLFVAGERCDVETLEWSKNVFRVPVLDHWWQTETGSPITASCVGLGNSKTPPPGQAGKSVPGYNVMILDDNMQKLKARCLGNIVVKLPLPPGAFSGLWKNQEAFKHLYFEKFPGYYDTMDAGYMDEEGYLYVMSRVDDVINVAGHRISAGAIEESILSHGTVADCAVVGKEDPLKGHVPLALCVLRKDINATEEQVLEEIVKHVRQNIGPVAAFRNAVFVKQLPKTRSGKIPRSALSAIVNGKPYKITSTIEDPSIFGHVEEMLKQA
Method in brief: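 Test compound was serially diluted in DMSO and added to ACSS1 (2 nM) or ACSS3 (25 nM). Acetate reaction: HEPES pH 7.4 buffer with 140 mM NaCl; final 5 mM acetate, 50 μM ATP, 5 μM CoA. Propionate reaction: HEPES/KCl/CHAPS buffer; final 5 mM propionate, 10 μM ATP, 100 μM CoA. Incubation 120 min, then AMP detected by terbium-antibody/tracer TR-FRET after 30 min. Percent inhibition was set against no-enzyme and DMSO controls.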

[2] = Water solubility in PBS; format: physicochemical; settings: PBS buffer, pH 7.4
Method in brief: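 10 mg test compound in 1 mL PBS pH 7.4, sonicated 30 min, vortexed 30 min at low speed, then left 16–24 h at room temperature. Filtered (0.22 μm) and 10-fold serially diluted in triplicate in ACN:water (1:1). Internal standard added; LC-MS/MS quantitation against a five-standard calibration curve.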

[3] = Mouse liver microsomal stability; format: in vitro ADME; settings: 0.5 μM compound, 0.5 mg/mL microsomes; compared with VY-3-249
Method in brief: (§1)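 Incubations: 0.5 μM compound, 0.5 mg/mL liver microsomes, NADPH-regenerating system, potassium phosphate pH 7.4. Timed aliquots quenched in acetonitrile with internal standard; no-cofactor controls run. LC-MS/MS analyte/internal-standard peak-area ratios. Elimination constant fitted by nonlinear regression; t1/2 from k = 0.693/t1/2. CLint scaled with 48 (mouse) or 39.7 (human) mg protein/g liver. n = 1.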

[4] = Human liver microsomal stability; format: in vitro ADME; settings: 0.5 μM compound, 0.5 mg/mL microsomes; compared with VY-3-249
Method in brief: as §1

[5] = test system: BT474 cells; experiment: Growth of BT474 cells; format: cell-based, human; settings: BT474, 10 μM, 72 hours, H1 conditions, 200 μM sodium acetate
[6] = test system: SKBr3 cells; experiment: Growth of SKBr3 cells; format: cell-based, human; settings: SKBr3, 10 μM, 72 hours, H1 conditions, 200 μM sodium acetate
[7] = test system: A7C11 cells; experiment: 13C2-acetate labeling of palmitate in A7C11 cells; format: cell-based, mouse; settings: A7C11, N10 and H1, 24 hr, 100 μM 13C2-acetate
Method in brief: (§2)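 Cells labeled 24 h with 100 μM 13C2-acetate in SMEM under N10 (normoxia, 10% dialyzed FBS) or H1 (1% O2, 1% dialyzed FBS). Vehicle or test compound present; for BT474 in H1, a 10-fold dilution series. Lipids extracted with methanol/chloroform/PBS, saponified in 0.3 M KOH/90% methanol at 70°C for 1 h, then hexane-extracted. Palmitate labeling read by C18 reverse-phase LC-MS. n = 3, mean ± S.D.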

[8] = test system: Brpkp110 cells; experiment: 13C2-acetate labeling of palmitate in Brpkp110 cells; format: cell-based, mouse; settings: Brpkp110, N10 and H1, 24 hr, 100 μM 13C2-acetate
Method in brief: as §2

[9] = test system: sgACSS2 Brpkp110 tumors; experiment: sgACSS2 Brpkp110 tumor growth in mice; format: in vivo, mouse; settings: sgACSS2 Brpkp110 (ACSS2 knockout) tumors
Method in brief: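 Parental or CRISPR-Cas9 sgAcss2 cells (lentiviral, blasticidin-selected pools) implanted subcutaneously into 5–6-week-old female NSG mice in PBS:Matrigel: A7C11 at 5×10^5, Brpkp110 at 5×10^5. Calipers read tumors three times weekly. Volume = (L × W²)/2, L being the longer measurement; not blinded.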

[10] = test system: MDA-MB-468 tumors; experiment: MDA-MB-468 tumor xenograft growth; format: in vivo, mouse; settings: MDA-MB-468 (ACSS2 high), 100 mpk daily PO
Method in brief: (§3)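 Female NSG mice, 5–6 weeks old, received subcutaneous PBS:Matrigel grafts: BT474 at 1×10^6 (with a 60-day 17β-estradiol pellet at the neck), MDA-MB-468 at 5×10^6, or WHIM12 PDX cells at 2×10^6. Once tumors established, mice were randomized to daily IP or oral gavage. Arms: vehicle (10% DMSO, 20% solutol, 70% water with 0.5% Tween20) or 100 mg/kg test compound. Calipers thrice weekly; volume (L × W²)/2.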

[11] = test system: WHIM12 tumors; experiment: WHIM12 PDX tumor growth; format: in vivo, mouse; settings: WHIM12 (ACSS2 low), 100 mpk daily PO
Method in brief: as §3

[12] = test system: BT474 tumors; experiment: BT474 tumor xenograft growth; format: in vivo, mouse; settings: BT474, 100 mpk daily IP
Method in brief: as §3

[13] = test system: BT474, MDA-MB-468, and WHIM12 tumors; experiment: Heavy acetate stable isotope tracing in tumors; format: in vivo, mouse
Method in brief: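 Tumor-bearing mice received 2% D3- or 13C2-acetate in drinking water for two days, plus a 2 g/kg IP heavy-acetate bolus 90 min before sacrifice. Tumors excised under anesthesia and flash-frozen. Extraction at 40 mg/mL in methanol/acetonitrile/water (5:3:2) by bead homogenization, cleared twice. Citrate labeling analysed by HILIC LC-MS.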

In the case of `CCn1c(C(O)(c2ccccc2)c2ccccc2)nc2ccc(C(=O)NC[C@@H](C)O)cc21` [VY-3-135, (R)-1-ethyl-2-(hydroxydiphenylmethyl)-N-(2-hydroxypropyl)-1H-benzo[d]imidazole-6-carboxamide], the “inhibitory activity towards ACSS3” value [1] was “neither VY-3-249 nor VY-3-135 displayed any inhibitory activity”, the solubility [2] was 21.7 µM (≈ 9.32 µg/mL) and the “stability in mouse liver microsomal assay” value [3] was “superior stability”. For the same compound, the “stability in human liver microsomal assay” value [4] was “superior stability”, the cell growth [5] was “modest growth inhibition” and the cell growth [6] was “modest growth inhibition”. The “acetate dependent labeling of palmitate by 13C2-acetate” value [7] was “efficiently blocked”, the “acetate dependent labeling of palmitate by 13C2-acetate” value [8] was “efficiently blocked” and the tumor growth [9] was “no further effect on tumor growth”. For the same compound, the tumor growth [10] was “repressed”, the tumor growth [11] was “mostly ineffective” and the “tumor regression by the end of the regimen” value ([12]; n = 5 mice per group) was “two of the tumors in VY-3-135 treated group were not palpable by the end of the regimen, with one tumor fully regressing”. For the same compound, the tumor growth ([12]; two weeks of treatment) was “completely abrogated tumor growth”, the “D3-acetate labeling of citrate in MDA-MB-468 tumors” value ([13]; MDA-MB-468 tumors) was “increase in D3-acetate labeling of citrate” and the “D3-acetate or 13C2-acetate labeling of citrate in tumors” value ([13]; readout of ACSS1) was “did not observe any inhibitory effect”.
